The list is not random: actives were taken first. Their share in the collection is about 4%.
KCNQ1 act: potentiators or activators of human KCNQ1 potassium channel; B-score at 10 µM; CHO-K1 KCNQ1, thallium flux FluxOR fluorescence; stronger effect = higher value; hit rate 0.35% among 310,000;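 active = fluorescence ratio B-score, a plate-corrected score, at least three library SD, with initial intensity B-score within 5 SD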
Target sequence (P51787 whole entry, looked up): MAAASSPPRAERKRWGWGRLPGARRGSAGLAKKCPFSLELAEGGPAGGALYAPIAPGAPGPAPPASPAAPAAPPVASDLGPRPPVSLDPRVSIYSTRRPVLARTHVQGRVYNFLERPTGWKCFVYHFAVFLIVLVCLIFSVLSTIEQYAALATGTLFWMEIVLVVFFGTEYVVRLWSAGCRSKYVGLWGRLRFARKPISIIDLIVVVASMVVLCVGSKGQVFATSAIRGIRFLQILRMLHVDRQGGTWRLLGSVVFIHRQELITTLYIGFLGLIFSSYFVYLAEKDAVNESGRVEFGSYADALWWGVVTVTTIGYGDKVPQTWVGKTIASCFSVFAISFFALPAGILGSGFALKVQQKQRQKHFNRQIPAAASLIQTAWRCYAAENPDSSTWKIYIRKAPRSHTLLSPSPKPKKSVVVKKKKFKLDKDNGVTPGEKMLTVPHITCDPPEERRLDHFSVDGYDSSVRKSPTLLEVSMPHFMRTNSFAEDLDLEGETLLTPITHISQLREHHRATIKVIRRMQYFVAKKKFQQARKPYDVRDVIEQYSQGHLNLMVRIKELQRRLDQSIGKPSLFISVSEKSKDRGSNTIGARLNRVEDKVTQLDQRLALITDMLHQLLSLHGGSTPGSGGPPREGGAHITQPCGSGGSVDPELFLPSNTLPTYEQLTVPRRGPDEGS
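Medium – assay buffer, equal DMSO in all wells · Material – CHO-K1 cell line with stable KCNQ1 potassium channel expression · Signal – kinetic FluxOR thallium fluorescence, 10-s 1-Hz baseline, 110-s post-stimulus read · Compound – single concentration per compound, DMSO matched to controls · Schedule – 37 °C overnight plating, 90-min dark dye load, 20-min compound pretreatment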
hERG rescue: compounds protecting human hERG from proarrhythmic drug block; hit rate 0.51% among 310,000; Q12809; CHO-hERG, FluxOR thallium flux, dofetilide IC70 present; AID 1511; activation (rescue from dofetilide block), less the hit threshold, % at 10 µM;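 active = activation above the mean of controls blocked by dofetilide plus 5 SD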;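 note: thallium influx through hERG after potassium depolarization seen as dye fluorescence rise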
KCNK3 inh: human KCNK3 channel inhibition, primary screen. O14649. hit rate 0.84% among 340,000. CHO-KCNK3 thallium flux, FluxOR fluorescence; stronger effect = lower value. AID 602410. B-score at 10 µM;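 active = B-score under library mean minus 4 SD, starting fluorescence ratio at most library mean plus 5 SD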;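 note: more negative B-score means stronger inhibition of thallium flux through KCNK3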
KCNQ1 block: blocks the human KCNQ1 potassium channel. CHO-K1 KCNQ1, FluxOR thallium flux fluorescence; stronger effect = higher value. P51787. hit rate 1.3% among 310,000. B-score at 10 µM;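 active = compounds whose thallium flux B-score, printed positive for inhibition, exceeds three library SD while starting fluorescence stays within three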;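 note: channel opened by potassium depolarization with thallium stimulus after 20 min compound exposure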
PHOSPHO1 inh: inhibitors of human PHOSPHO1 phosphatase | Q8TCT1 | recombinant PHOSPHO1, absorbance phosphatase assay | AID 1565 | hit rate 1.1% among 290,000 | inhibition, % at 13.3 µM; in the data active = inhibition above about 60%
KCNK9 inh: blocks the human KCNK9 two-pore domain potassium channel | B-score at 10 µM | hit rate 1.2% among 310,000 | HEK293 KCNK9, FluxOR thallium flux fluorescence; stronger effect = lower value | AID 488922 | Q9NPC2;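 active = ratio B-score over 3 SD below the library mean, with starting fluorescence within 5 SD of its mean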;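 note: negative B-score means less thallium flux so channel inhibition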
* marks the source's active call; other numbers are inactive results; i = inactive; . = no result shown.

SMILES | KCNQ1 act | hERG rescue | KCNK3 inh | KCNQ1 block | PHOSPHO1 inh | KCNK9 inh
CCCCCn1nc(C(=O)N2CCc3ccccc32)c2ccccc2c1=O | . | . | -10* | . | . | .
C(=C\c1nc(N2CCCC2)c2ccccc2n1)/c1ccccc1 | i | -18 | i | i | -24 | -7.2*
CCc1nnc(NC(=O)CCC(=O)N2CCN(Cc3ccc(C)cc3C)CC2)s1 | i | -6 | i | i | 70* | i
O=C(CC1C[C@H](C(=O)N2CCOCC2)[C@@]2(CCC3CCCC3)c3[nH]c4ccccc4c3CCN2C1=O)NCCCn1ccnc1 (some centres undefined) | . | . | i | . | . | .
CCC(C)(C)n1nnnc1C(c1cccnc1)N1CCC(Cc2ccccc2)CC1 (centres undefined) | i | -13 | i | i | -1 | -7.6*
CCCCCCn1c(SCC(C)C)nc2c1c(=O)[nH]c(=O)n2C | i | -9 | i | i | 18 | i
CC1CCCN(c2ccc([N+](=O)[O-])cc2C(=O)c2ccccc2)C1 (centres undefined) | i | -15 | i | 6* | 1 | i
COc1ccccc1/C=C\C=N\n1c(C2CCCCC2)n[nH]c1=S | i | -6 | i | i | 18 | i
C=CCNc1sc(C(=O)c2ccc(C)cc2)c(N)c1C#N | i | -3 | i | i | 96* | i
CCCN(Cc1nnc(-c2ccccc2Cl)o1)C(=O)c1oc2ccccc2c1C | i | -14 | i | 6* | . | i
Cc1cccn2c(=O)c3cc(C(=O)N4c5ccccc5CC4C)n(C)c3nc12 (centres undefined) | i | 9.2* | i | i | 23 | i
CC(C)=CCc1cc2c(=O)c3c(O)c4c(cc3oc2c(O)c1O)OC(C)C4(C)C (centres undefined) | i | -25 | . | 6* | . | i
Cc1nn(CC(=O)Nc2ccc(Cl)c(S(=O)(=O)N(C)C)c2)c(C)c1[N+](=O)[O-] | i | -6 | i | i | 5 | i
CCCc1cc(=O)n2[nH]c(C)c(-c3ccccc3)c2n1 | i | -3 | i | i | 13 | i
Cc1ccccc1C(=O)NC1CCN(C(=O)NC2CCCCC2)CC1 | i | -4 | i | i | 2 | i
COc1ccccc1Nc1nc(-c2sc(NC(=O)c3ccc([N+](=O)[O-])cc3)nc2C)cs1 | i | -1 | . | i | -113 | i
CCn1c(CSc2nnc(C)n2-c2ccccc2)nc2cc(S(=O)(=O)N(C)C)ccc21 | i | -8 | i | i | 16 | i
C=CC[n+]1c(C)csc1Nc1cccc(Br)c1 | i | -14 | i | i | -2 | -6.6*
CC(Sc1nnc(COc2ccc([N+](=O)[O-])cc2)n1C)C(=O)O (centres undefined) | i | -7 | i | i | 40 | i
CN(c1nc2c(c(=O)n(C)c(=O)n2C)n1CC(=O)c1ccccc1)C1CCCCC1 | i | -20 | i | i | -20 | i
Cc1ccc(C)c(NC(=S)N(CCN(C)C)C(C)c2ccccn2)c1 (centres undefined) | i | -6 | i | i | -30 | i
COc1ccc2cc(S(=O)(=O)N3CCCCC3)ccc2c1S(=O)(=O)N1CCCCC1 | i | -12 | i | i | 10 | i
O=C(CC1SC(=O)N(c2ccccc2)C1=O)Nc1ccccc1 (centres undefined) | i | -4 | i | i | 29 | i
O=[n+]1c2c(n([O-])c3cc(F)c(N4CCCC4)cc31)CCCC2 | i | -16 | i | 9* | 16 | i
O=C1c2[nH]nc(-c3ccccc3O)c2C(c2ccc(F)cc2)N1Cc1ccco1 (centres undefined) | i | -21 | i | 6* | -12 | i
Cc1oc(C)c2c(=O)ccc3c(c12)OC(N)=C(C#N)C3c1ccc(F)cc1 (centres undefined) | i | -6 | i | 8* | 7 | i
Cc1ccc(-c2csc(Nc3ccc(C(=O)O)cc3)[n+]2Cc2ccccc2)cc1 | i | -1 | i | i | 62* | i
CN(C)CCCNc1nc2sc3c(c2c(=O)n1CCc1ccccc1)CCCCC3 | i | -14 | i | i | 49 | i
N#CCSc1nc2sc3c(c2c(=O)n1C1CCCCC1)CCCC3 | i | -2 | i | i | 13 | i
COc1cc(S(=O)(=O)NCC2COCCO2)ccc1-n1cnnn1 (centres undefined) | i | 5.8* | i | i | -27 | i
